Assay results taken from publication PMC12505120 (RSC Advances, 2025).
Read-outs that look alike come from different tables or passages of the source.

Legend:
HSA = HSA (Homo sapiens, UniProt P02768); assay: HSA tryptophan fluorescence quenching; assay type: binding; conditions: for Stern–Volmer quenching constant Ksv × 10^4: values × 10^4, HSA 2.5 μM, Tris–HCl pH 7.4, 10% DMSO, 24 h; for ΔG: ΔG = −RT ln Kb; for predominant interaction mode with HSA: according to Ross's proposal from the signs of ΔH and ΔS
Sequence of HSA (P02768 25-609): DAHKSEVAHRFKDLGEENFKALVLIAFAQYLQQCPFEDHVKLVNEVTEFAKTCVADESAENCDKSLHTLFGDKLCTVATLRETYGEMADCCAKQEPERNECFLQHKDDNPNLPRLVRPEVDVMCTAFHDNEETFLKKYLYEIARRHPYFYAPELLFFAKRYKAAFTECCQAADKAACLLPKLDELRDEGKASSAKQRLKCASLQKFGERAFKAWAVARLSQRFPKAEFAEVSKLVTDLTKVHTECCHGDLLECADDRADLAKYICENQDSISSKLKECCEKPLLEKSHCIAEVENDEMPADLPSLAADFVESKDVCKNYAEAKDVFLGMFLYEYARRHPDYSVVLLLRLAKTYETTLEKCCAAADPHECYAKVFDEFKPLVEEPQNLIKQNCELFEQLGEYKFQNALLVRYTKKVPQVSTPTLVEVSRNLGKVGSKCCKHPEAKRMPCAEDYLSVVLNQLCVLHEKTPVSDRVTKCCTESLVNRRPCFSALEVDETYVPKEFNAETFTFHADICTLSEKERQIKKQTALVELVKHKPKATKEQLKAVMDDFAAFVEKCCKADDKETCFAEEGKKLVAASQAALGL
Outline: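 HSA in Tris–HCl (4.5 mM Trizma HCl, 0.5 mM Trizma base, 50 mM NaCl) held at 2.5 μM with test compound at 1, 2.5, 5, 10, 15, 20, 25 or 30 μM, using 10% DMSO. Incubated 24 h in a water bath at 300 K or 310 K. Excitation 270 nm, emission 300–500 nm, triplicates. Intensity at 330 nm fitted to Stern–Volmer (F0/F vs [Q]) and log((F0−F)/F) vs log[Q]. ΔG = −RT ln Kb.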

[1] = test system: bovine serum albumin (BSA); conditions: cited from earlier work

Structure (SMILES) | ΔS (HSA; T 300 K) [J mol^−1 K^−1] | Stern–Volmer quenching constant Ksv × 10^4 (HSA; T 300 K) [M^−1] | ΔG (HSA; T 300 K) [kcal/mol] | ΔS (HSA; T 310 K) [J mol^−1 K^−1] | Stern–Volmer quenching constant Ksv × 10^4 (HSA; T 310 K) [M^−1] | ΔG (HSA; T 310 K) [kcal/mol] | predominant interaction mode with HSA (HSA) | binding constant to BSA ([1]; HPBI complexed with benzoxaborole) [M⁻¹] | binding constant to BSA ([1]; free HPBI) [M⁻¹] | fluorescence quenching mechanism (HSA; from temperature dependence of Ksv at 300 and 310 K)
COc1ccc(/C=C/c2ccc(B(O)O)cc2)cc1 [7a] | 74.5 | 1.05 | -6.69 | 22.9 | 0.53 | -3.08 | electrostatic forces | – | – | –
Oc1ccccc1-c1nc2ccccc2[nH]1 [HPBI, 2-(2-hydroxyphenyl)benzimidazole] | – | – | – | – | – | – | – | 1.2e+06 | 20000 | –
COc1ccc(/C=C/c2cccc3c2COB3O)cc1 [5a] | 105.1 | 10.1 | -7 | 122.4 | 17.7 | -8.58 | hydrophobic interactions | – | – | –
COc1ccc(/C=C/c2ccc(B3OC(C)(C)C(C)(C)O3)cc2)cc1 [3b] | 82.1 | 5.91 | -5.69 | 83.3 | 8.69 | -6.36 | hydrophobic interactions | – | – | dynamic fluorescence quenching mechanism
